# What was measured:
# Assay type in all cases: toxicity, cell-based
# [1] = test system: HEK-293T; test: Incucyte cell viability with HEK293T; conditions: human, 10 µM, compound concentration 10 uM; also: filed as whole numbers so only -1 and 0 and 1 occur
# [2] = test system: Fibroblast; test: Incucyte cell viability with human fibroblast; conditions: 10 µM, compound concentration 10 uM; also: filed as whole numbers so only -1 and 0 and 1 occur
# [3] = test system: HEK-293T; test: Multiplex assay against HEK293T; conditions: human;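 as to Population Tubulin-Different-Phenotype (%): share of the cells with healthy nuclei that show this phenotype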
# How it was run: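 Cells stained live at seeding with Hoechst33342, BioTracker Green Microtubule Cytoskeleton Dye, MitoTracker Red and Annexin V Alexa Fluor 680 were imaged on a CQ1 microscope at 37°C and 5% CO2 after compound addition. Their classification by CellPathfinder machine-learning gating ran from Hoechst high-intensity objects versus normal cells, to healthy, pyknosed or fragmented nuclei among normal cells, to mitotic or apoptotic among pyknosed cells. Tubulin, mitochondrial-mass and membrane-permeability phenotypes are per cents of healthy-nucleus cells.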
# [4] = 0 h, replicate number 1, timepoint 0 hours
# [5] = 24 h, replicate number 1, timepoint 24 hours
# [6] = 12 h, 1 µM, compound concentration 1 uM, replicate 1
# [7] = 12 h, 1 µM, compound concentration 1 uM, replicate 2
# [8] = 12 h, 10 µM, compound concentration 10 uM, replicate 1
# [9] = 12 h, 10 µM, compound concentration 10 uM, replicate 2
# [10] = 24 h, 1 µM, compound concentration 1 uM, replicate 1
# [11] = 24 h, 1 µM, compound concentration 1 uM, replicate 2
# [12] = 24 h, 10 µM, compound concentration 10 uM, replicate 1
# [13] = 24 h, 10 µM, compound concentration 10 uM, replicate 2
# [14] = 48 h, 1 µM, compound concentration 1 uM, replicate 1
# [15] = 48 h, 1 µM, compound concentration 1 uM, replicate 2
# [16] = 48 h, 10 µM, compound concentration 10 uM, replicate 1
# [17] = 48 h, 10 µM, compound concentration 10 uM, replicate 2
structure (smiles),measurement,setting,value
CCn1c(-c2nonc2N)nc2cnc(Oc3cccc(NC(=O)c4ccc(OCCN5CCOCC5)cc4)c3)cc21 [GSK-269962A],Growth Rate,[1]; [4],1
same,Growth Rate,"[1]; 0 h, replicate number 2, timepoint 0 hours",0
same,Growth Rate,"[1]; 6 h, replicate number 1, timepoint 6 hours",0
same,Growth Rate,"[1]; 12 h, replicate number 1, timepoint 12 hours",0
same,Growth Rate,"[1]; 18 h, replicate number 1, timepoint 18 hours",0
same,Growth Rate,[1]; [5],0
same,Growth Rate,[2]; [4],0
same,Growth Rate,[2]; [5],1
same,Population Apoptotic (%),[3]; [6],44%
same,Population Fragmented Nuclei (%),[3]; [6],14%
same,Population Healthy Nuclei (%),[3]; [6],26%
same,Population Hoechst High Intensity Objects (%),[3]; [6],17%
same,Population Membrane Permeable-Phenotype (%),[3]; [6],3%
same,Population Mitochondria Different-Phenotype (%),[3]; [6],75%
same,Population Mitotic Cells (%),[3]; [6],55%
same,Population Normal (%),[3]; [6],82%
same,Population Pyknosed Nuclei (%),[3]; [6],58%
same,Population Tubulin-Different-Phenotype (%),[3]; [6],55%
same,Total Cell Count,[3]; [6],262
same,Population Apoptotic (%),[3]; [7],12%
same,Population Fragmented Nuclei (%),[3]; [7],8%
same,Population Healthy Nuclei (%),[3]; [7],44%
same,Population Hoechst High Intensity Objects (%),[3]; [7],6%
same,Population Membrane Permeable-Phenotype (%),[3]; [7],5%
same,Population Mitochondria Different-Phenotype (%),[3]; [7],21%
same,Population Mitotic Cells (%),[3]; [7],87%
same,Population Normal (%),[3]; [7],93%
same,Population Pyknosed Nuclei (%),[3]; [7],46%
same,Population Tubulin-Different-Phenotype (%),[3]; [7],21%
same,Total Cell Count,[3]; [7],251
same,Population Apoptotic (%),[3]; [8],61%
same,Population Fragmented Nuclei (%),[3]; [8],7%
same,Population Healthy Nuclei (%),[3]; [8],20%
same,Population Hoechst High Intensity Objects (%),[3]; [8],12%
same,Population Membrane Permeable-Phenotype (%),[3]; [8],1%
same,Population Mitochondria Different-Phenotype (%),[3]; [8],98%
same,Population Mitotic Cells (%),[3]; [8],38%
same,Population Normal (%),[3]; [8],87%
same,Population Pyknosed Nuclei (%),[3]; [8],72%
same,Population Tubulin-Different-Phenotype (%),[3]; [8],100%
same,Total Cell Count,[3]; [8],284
same,Population Apoptotic (%),[3]; [9],54%
same,Population Fragmented Nuclei (%),[3]; [9],4%
same,Population Healthy Nuclei (%),[3]; [9],13%
same,Population Hoechst High Intensity Objects (%),[3]; [9],7%
same,Population Membrane Permeable-Phenotype (%),[3]; [9],0%
same,Population Mitochondria Different-Phenotype (%),[3]; [9],100%
same,Population Mitotic Cells (%),[3]; [9],45%
same,Population Normal (%),[3]; [9],92%
same,Population Pyknosed Nuclei (%),[3]; [9],81%
same,Total Cell Count,[3]; [9],186
same,Population Apoptotic (%),[3]; [10],56%
same,Population Fragmented Nuclei (%),[3]; [10],18%
same,Population Healthy Nuclei (%),[3]; [10],30%
same,Population Hoechst High Intensity Objects (%),[3]; [10],16%
same,Population Membrane Permeable-Phenotype (%),[3]; [10],1%
same,Population Mitochondria Different-Phenotype (%),[3]; [10],75%
same,Population Mitotic Cells (%),[3]; [10],43%
same,Population Normal (%),[3]; [10],83%
same,Population Pyknosed Nuclei (%),[3]; [10],51%
same,Population Tubulin-Different-Phenotype (%),[3]; [10],43%
same,Total Cell Count,[3]; [10],254
same,Population Apoptotic (%),[3]; [11],11%
same,Population Fragmented Nuclei (%),[3]; [11],12%
same,Population Healthy Nuclei (%),[3]; [11],61%
same,Population Hoechst High Intensity Objects (%),[3]; [11],3%
same,Population Membrane Permeable-Phenotype (%),[3]; [11],4%
same,Population Mitochondria Different-Phenotype (%),[3]; [11],17%
same,Population Mitotic Cells (%),[3]; [11],88%
same,Population Normal (%),[3]; [11],96%
same,Population Pyknosed Nuclei (%),[3]; [11],26%
same,Population Tubulin-Different-Phenotype (%),[3]; [11],31%
same,Total Cell Count,[3]; [11],267
same,Population Apoptotic (%),[3]; [12],74%
same,Population Fragmented Nuclei (%),[3]; [12],12%
same,Population Healthy Nuclei (%),[3]; [12],31%
same,Population Hoechst High Intensity Objects (%),[3]; [12],12%
same,Population Membrane Permeable-Phenotype (%),[3]; [12],4%
same,Population Mitochondria Different-Phenotype (%),[3]; [12],96%
same,Population Mitotic Cells (%),[3]; [12],25%
same,Population Normal (%),[3]; [12],87%
same,Population Pyknosed Nuclei (%),[3]; [12],56%
same,Population Tubulin-Different-Phenotype (%),[3]; [12],98%
same,Total Cell Count,[3]; [12],276
same,Population Apoptotic (%),[3]; [13],72%
same,Population Fragmented Nuclei (%),[3]; [13],6%
same,Population Healthy Nuclei (%),[3]; [13],22%
same,Population Hoechst High Intensity Objects (%),[3]; [13],6%
same,Population Membrane Permeable-Phenotype (%),[3]; [13],5%
same,Population Mitochondria Different-Phenotype (%),[3]; [13],87%
same,Population Mitotic Cells (%),[3]; [13],28%
same,Population Normal (%),[3]; [13],93%
same,Population Pyknosed Nuclei (%),[3]; [13],70%
same,Population Tubulin-Different-Phenotype (%),[3]; [13],97%
same,Total Cell Count,[3]; [13],189
same,Population Apoptotic (%),[3]; [14],56%
same,Population Fragmented Nuclei (%),[3]; [14],18%
same,Population Healthy Nuclei (%),[3]; [14],23%
same,Population Hoechst High Intensity Objects (%),[3]; [14],19%
same,Population Membrane Permeable-Phenotype (%),[3]; [14],4%
same,Population Mitochondria Different-Phenotype (%),[3]; [14],54%
same,Population Mitotic Cells (%),[3]; [14],43%
same,Population Normal (%),[3]; [14],80%
same,Population Pyknosed Nuclei (%),[3]; [14],58%
same,Population Tubulin-Different-Phenotype (%),[3]; [14],45%
same,Total Cell Count,[3]; [14],255
same,Population Apoptotic (%),[3]; [15],41%
same,Population Fragmented Nuclei (%),[3]; [15],20%
same,Population Healthy Nuclei (%),[3]; [15],66%
same,Population Hoechst High Intensity Objects (%),[3]; [15],3%
same,Population Membrane Permeable-Phenotype (%),[3]; [15],5%
same,Population Mitochondria Different-Phenotype (%),[3]; [15],12%
same,Population Mitotic Cells (%),[3]; [15],58%
same,Population Normal (%),[3]; [15],96%
same,Population Pyknosed Nuclei (%),[3]; [15],12%
same,Population Tubulin-Different-Phenotype (%),[3]; [15],30%
same,Total Cell Count,[3]; [15],329
same,Population Apoptotic (%),[3]; [16],80%
same,Population Fragmented Nuclei (%),[3]; [16],18%
same,Population Healthy Nuclei (%),[3]; [16],40%
same,Population Hoechst High Intensity Objects (%),[3]; [16],11%
same,Population Membrane Permeable-Phenotype (%),[3]; [16],1%
same,Population Mitochondria Different-Phenotype (%),[3]; [16],97%
same,Population Mitotic Cells (%),[3]; [16],19%
same,Population Normal (%),[3]; [16],88%
same,Population Pyknosed Nuclei (%),[3]; [16],41%
same,Population Tubulin-Different-Phenotype (%),[3]; [16],97%
same,Total Cell Count,[3]; [16],286
same,Population Apoptotic (%),[3]; [17],82%
same,Population Fragmented Nuclei (%),[3]; [17],5%
same,Population Healthy Nuclei (%),[3]; [17],56%
same,Population Hoechst High Intensity Objects (%),[3]; [17],7%
same,Population Mitochondria Different-Phenotype (%),[3]; [17],89%
same,Population Mitotic Cells (%),[3]; [17],17%
same,Population Normal (%),[3]; [17],92%
same,Population Pyknosed Nuclei (%),[3]; [17],38%
same,Population Tubulin-Different-Phenotype (%),[3]; [17],99%
same,Total Cell Count,[3]; [17],192

# Reference: ChEMBL document CHEMBL4689842, “EUbOPEN Chemogenomics Library wave 1” (2021)
